Laboratory results reported in ChEMBL document CHEMBL1149628, “Synthesis of novel lactam derivatives and their evaluation as ligands for the dopamine receptors, leading to a D(4)-selective ligand” (Bioorg Med Chem, 2007).
Calls of active or inactive are those of the source. The rule behind the calls is not given here.

Columns and labels:
D(2) dopamine receptor [1] = molecular target: T1, D(2) dopamine receptor (Homo sapiens, UniProt P14416); experiment: Displacement of [3H]spiperone from human Dopamine receptor D2 isoform long expressed in HEK293 cells at 10 uM; type: cell-based
T1 sequence (P14416 whole entry, canonical isoform): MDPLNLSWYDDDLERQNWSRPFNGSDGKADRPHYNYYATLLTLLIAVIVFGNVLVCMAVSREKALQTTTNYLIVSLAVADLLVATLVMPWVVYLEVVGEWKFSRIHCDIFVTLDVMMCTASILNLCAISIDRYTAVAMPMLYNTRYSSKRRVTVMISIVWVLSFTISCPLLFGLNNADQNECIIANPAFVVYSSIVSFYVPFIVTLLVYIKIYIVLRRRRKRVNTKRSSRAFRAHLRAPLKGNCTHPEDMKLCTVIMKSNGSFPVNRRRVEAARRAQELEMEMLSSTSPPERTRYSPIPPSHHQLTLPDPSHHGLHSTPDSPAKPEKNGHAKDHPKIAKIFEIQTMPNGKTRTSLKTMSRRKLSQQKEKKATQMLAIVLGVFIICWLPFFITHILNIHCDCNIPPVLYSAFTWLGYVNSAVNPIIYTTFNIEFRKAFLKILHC
Summary of the method: (§1)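 Whole HEK293 cells expressing hD5 or hD2L were suspended in 50 mM Tris-HCl, 5 mM MgCl2, pH 7.4, with [3H]SCH 23390 (D5) or [3H]spiperone (D2) and run in triplicate for 1.5 h at 27 °C. Samples were filtered on PEI-treated filtermats and counted by scintillation. Non-specific binding was set with fluphenazine 100 µM (D5) or haloperidol 10 µM (D2). The value is % change in bound radioactivity.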

D(2) dopamine receptor [2] = molecular target: T1, D(2) dopamine receptor; experiment: Displacement of [3H]Spiperone from human Dopamine receptor D2 isoform long expressed in HEK293 cells; type: cell-based
Summary of the method: (§2)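 [3H]Spiperone competition on whole-cell suspensions (D2L in HEK293, D4.4 in CHO) in Tris-HCl 50 mM/MgCl2 5 mM pH 7.4, 1.5 h at 27 °C. Non-specific binding defined with 10 µM haloperidol. Filtration over PEI-treated filtermat, scintillation counting. At least two independent triplicate experiments; nonlinear fit IC50 converted to Ki by Cheng-Prusoff.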

D(2) dopamine receptor [3] = molecular target: T1, D(2) dopamine receptor; experiment: Antagonist activity at human Dopamine receptor D2 isoform long expressed in HEK293 cells assessed as change in quinpirole-induced intracellular calcium response at 10 uM; type: functional, cell-based; set-up: scale not given: the % may be the effect or the level left
Summary of the method: (§3)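 HEK293 cells stably expressing hD2L or hD5 were loaded with Oregon Green 488 BAPTA-1/AM for 45 min at 37 °C and resuspended in Krebs-Hepes buffer at pH 7.4. Cells were preincubated with compound for 30 min at 37 °C, then given standard agonist at 1 µM final (quinpirole for D2, SKF 38393 for D5). Fluorescence (ex 485, em 520 nm) was read for 30 s; the value is % change of the agonist-induced signal.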

D(2) dopamine receptor [4] = molecular target: T1, D(2) dopamine receptor; experiment: Antagonist activity at human Dopamine receptor D2 isoform long expressed in HEK293 cells assessed as change in quinpirole-induced intracellular calcium response; type: functional, cell-based
Summary of the method: (§4)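 Intact HEK293 cells stably expressing the receptor, loaded with Oregon Green 488 BAPTA-1/AM plus Pluronic F-127 for 45 min at 37 °C, then suspended in Krebs-Hepes buffer pH 7.4. Fluorescence ex 485/em 520 nm read over 30 s. IC50 by four-parameter fit; Ki via modified Cheng-Prusoff.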

[5] = Displacement of [3H]spiperone from human Dopamine D4.4 receptor expressed in CHO cells at 10 uM; type: cell-based
D(1B) dopamine receptor [6] = molecular target: T2, D(1B) dopamine receptor (Homo sapiens, UniProt P21918); experiment: Displacement of [3H]SCH 23390 from human Dopamine D5 receptor expressed in HEK293 cells at 10 uM; type: cell-based; summary of the method: as §1
T2 sequence (P21918 whole entry): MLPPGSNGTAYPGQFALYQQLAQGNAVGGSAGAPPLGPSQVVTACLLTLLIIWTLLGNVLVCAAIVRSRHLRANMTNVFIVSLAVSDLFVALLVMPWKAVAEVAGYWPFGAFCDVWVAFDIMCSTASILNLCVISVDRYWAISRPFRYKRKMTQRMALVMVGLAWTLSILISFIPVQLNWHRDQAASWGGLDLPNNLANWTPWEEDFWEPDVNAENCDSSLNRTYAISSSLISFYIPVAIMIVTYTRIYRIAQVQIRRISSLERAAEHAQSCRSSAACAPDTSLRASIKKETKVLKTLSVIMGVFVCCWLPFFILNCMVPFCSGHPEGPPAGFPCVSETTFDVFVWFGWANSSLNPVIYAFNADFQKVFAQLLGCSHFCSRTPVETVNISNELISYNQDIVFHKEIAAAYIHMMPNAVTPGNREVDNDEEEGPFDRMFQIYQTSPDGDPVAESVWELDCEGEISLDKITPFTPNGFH

D(3) dopamine receptor = D(3) dopamine receptor (Homo sapiens, UniProt P35462); experiment: Displacement of [3H]spiperone from human Dopamine D3 receptor expressed in CHO cells; type: cell-based
Sequence of D(3) dopamine receptor (P35462 whole entry): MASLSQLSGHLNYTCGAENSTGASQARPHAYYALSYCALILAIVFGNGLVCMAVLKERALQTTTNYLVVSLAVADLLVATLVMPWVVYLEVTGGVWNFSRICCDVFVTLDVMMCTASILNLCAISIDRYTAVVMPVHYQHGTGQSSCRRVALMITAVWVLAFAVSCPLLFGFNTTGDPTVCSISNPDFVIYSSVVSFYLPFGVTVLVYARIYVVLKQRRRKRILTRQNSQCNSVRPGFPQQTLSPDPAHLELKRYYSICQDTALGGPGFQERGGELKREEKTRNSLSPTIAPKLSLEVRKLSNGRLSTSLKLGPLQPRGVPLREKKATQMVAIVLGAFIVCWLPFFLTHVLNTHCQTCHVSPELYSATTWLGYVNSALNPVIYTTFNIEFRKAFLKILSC

[7] = Displacement of [3H]spiperone from human Dopamine D4.4 receptor expressed in CHO cells; type: cell-based; summary of the method: as §2
D(1B) dopamine receptor [8] = molecular target: T2, D(1B) dopamine receptor; experiment: Displacement of [3H]SCH 23390 from human Dopamine D5 receptor expressed in HEK293
Summary of the method: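 Whole HEK293 cell suspension in 5 mM MgCl2/50 mM Tris-HCl pH 7.4, incubated with [3H]SCH 23390 for 1.5 h at 27 °C. Fluphenazine 100 µM defined non-specific binding. Separation by filtration over polyethyleneimine-treated filters, then scintillation counting. At least two independent experiments, each in triplicate; Ki from IC50 by Cheng-Prusoff.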

D(1B) dopamine receptor [9] = molecular target: T2, D(1B) dopamine receptor; experiment: Antagonist activity at human Dopamine D5 receptor in HEK293 cells assessed as change in SKF 38393-induced intracellular calcium response at 10 uM; type: functional, cell-based; set-up: scale not given: the % may be the effect or the level left; summary of the method: as §3
D(1B) dopamine receptor [10] = molecular target: T2, D(1B) dopamine receptor; experiment: Antagonist activity at human Dopamine D5 receptor in HEK293 cells assessed as change in SKF 38393-induced intracellular calcium response; type: functional, cell-based; summary of the method: as §4
Homo sapiens [11] = species on record: Homo sapiens; experiment: Selectivity for human dopamine D4.4 receptor over human dopamine receptor D2 isoform long
Homo sapiens [12] = species on record: Homo sapiens; experiment: Selectivity for human dopamine D4.4 receptor over human dopamine D3 receptor
Homo sapiens [13] = species on record: Homo sapiens; experiment: Selectivity for human dopamine D4.4 receptor over human dopamine D5 receptor

SMILES	Activity (D(2) dopamine receptor [1]) [%]	Ki (D(2) dopamine receptor [2]) [nM]	Activity (D(2) dopamine receptor [3]) [%]	Ki (D(2) dopamine receptor [4]) [nM]	Activity (D(1B) dopamine receptor [6]) [%]	Ki (D(3) dopamine receptor) [nM]	Ki (D(1B) dopamine receptor [8]) [nM]	Activity (D(1B) dopamine receptor [9]) [%]	Activity (D(1B) dopamine receptor [10])	Selectivity ratio (Homo sapiens [11])	Selectivity ratio (Homo sapiens [12])	Selectivity ratio (Homo sapiens [13])	Ki (D(1B) dopamine receptor [10])	Activity [5] [%]	Ki [7] [nM]
COc1ccccc1N1CCN(CCCCn2cnc3ccccc3c2=O)CC1	105	184	-58	1.2											
O=C1c2ccccc2CN1CCCCN1CCN(c2cccc(C(F)(F)F)c2)CC1	106	387	-53	26	99	14	80.8	41	inactive					95	368
O=C1c2ccccc2S(=O)(=O)N1CCCCN1CCN(c2ccc(Cl)cc2)CC1	99	177	-24	> 10000	87	287	230	4	inactive					101	36
O=c1c2ccccc2ncn1CCCCN1CCN(c2cccc(C(F)(F)F)c2)CC1	107	73	-38	> 10000	76	102	1700	9	inactive					98	185
O=C1c2ccccc2S(=O)(=O)N1CCCCN1CCN(c2cccc(C(F)(F)F)c2)CC1	100	113	-44	> 10000	89	107	1760	8	inactive					54	> 10000

Now from value to compound, other results behind:

Activity (D(2) dopamine receptor [1]) [%]	Ki (D(2) dopamine receptor [2]) [nM]	Activity (D(2) dopamine receptor [3]) [%]	Ki (D(2) dopamine receptor [4]) [nM]	Activity (D(1B) dopamine receptor [6]) [%]	Ki (D(3) dopamine receptor) [nM]	Ki (D(1B) dopamine receptor [8]) [nM]	Activity (D(1B) dopamine receptor [9]) [%]	Activity (D(1B) dopamine receptor [10])	Selectivity ratio (Homo sapiens [11])	Selectivity ratio (Homo sapiens [12])	Selectivity ratio (Homo sapiens [13])	Ki (D(1B) dopamine receptor [10])	SMILES	Activity [5] [%]	Ki [7] [nM]
106	1750	-28	375	93	1200	202	8	inactive	> 43000	> 30000	> 5000		O=C1Cc2ccccc2N1CCCCN1CCN(c2ccc(Cl)cc2)CC1	101	0.04
105	323	-55	416	93	247	190	26	inactive					O=C1Cc2ccccc2N1CCCCN1CCN(c2cccc(C(F)(F)F)c2)CC1	96	28
100	140	-44	> 10000	76	1780	507	5					Not Active	O=c1c2ccccc2ncn1CCCCN1CCN(c2ccc(Cl)cc2)CC1	102	158
105	760	-7	> 10000	100	660	33.6	21	inactive					O=C1c2ccccc2CN1CCCCN1CCN(c2ccc(Cl)cc2)CC1	91	142
